According to ChEMBL document CHEMBL1151688, “Antiobesity designed multiple ligands: Synthesis of pyrazole fatty acid amides and evaluation as hypophagic agents” (Bioorg Med Chem, 2008):
Calls of active or inactive are those of the source. The rule behind the calls is not given here.

Legend:
[1] = tested on: Mus musculus; test: Effect on rectal temperature in mouse at 10 mg/kg, ip after 15 mins; type: functional, organism-based; set-up: dose 10 mg/kg
Procedure, shortened: (§1)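 Adult male 129S1/SvImJ mice (25–30 g); rectal temperature measured with a probe at 3 cm depth before dosing and 15 min after ip injection; tests run 9:00–15:00 h; mean ± SEM.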

[2] = tested on: Mus musculus; test: Inhibition of […]-induced hypothermia in mouse assessed as rectal temperature at 10 mg/kg ip after 15 mins; type: functional, organism-based; set-up: dose 10 mg/kg
Procedure, shortened: (§2)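 Male 129S1/SvImJ mice given compound ip together with WIN 2 mg/kg ip; rectal temperature taken by probe at 3 cm depth before and 15 min after injection; compared with WIN alone by Student's t-test.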

[3] = biological target: T1, Peroxisome proliferator-activated receptor alpha (Homo sapiens) (UniProt Q07869); test: Activation of human PPARalpha assessed as receptor-GST-TIF2 interaction by GST pull down assay
T1 sequence (whole entry): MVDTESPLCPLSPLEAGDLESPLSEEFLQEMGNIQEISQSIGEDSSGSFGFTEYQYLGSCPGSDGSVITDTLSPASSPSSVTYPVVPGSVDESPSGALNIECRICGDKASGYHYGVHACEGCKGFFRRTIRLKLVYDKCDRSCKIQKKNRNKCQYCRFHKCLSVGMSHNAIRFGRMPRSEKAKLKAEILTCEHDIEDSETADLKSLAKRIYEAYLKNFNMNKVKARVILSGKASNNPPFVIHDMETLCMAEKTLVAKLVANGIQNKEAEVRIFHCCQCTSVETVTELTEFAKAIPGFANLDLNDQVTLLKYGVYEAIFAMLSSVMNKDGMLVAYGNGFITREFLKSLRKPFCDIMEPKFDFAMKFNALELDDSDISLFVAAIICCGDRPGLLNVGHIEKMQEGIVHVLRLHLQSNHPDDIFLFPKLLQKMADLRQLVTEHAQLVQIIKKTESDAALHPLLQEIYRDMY

[4] = tested on: Rattus norvegicus; test: Inhibition of food intake in 24 hrs food-deprived Wistar rat assessed at 0.3 mg/kg, ip; type: functional, organism-based; set-up: dose 0.3 mg/kg
Procedure, shortened: (§3)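 Male Wistar rats (250–450 g), habituated to handling, food-deprived 24 h with water available; compound suspended in saline with Tween 80, given ip; 15 min later returned to home cage with weighed food; intake (g/kg) measured at 30, 60, 120 and 240 min; ≥8 rats per group, ANOVA vs vehicle.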

[5] = tested on: Rattus norvegicus; test: Inhibition of food intake in 24 hrs food-deprived Wistar rat assessed at 3 mg/kg, ip; type: functional, organism-based; set-up: dose 3 mg/kg; procedure, shortened: as §3
[6] = biological target: Peroxisome proliferator-activated receptor alpha (Homo sapiens) (UniProt Q07869); test: Agonist activity at human PPARalpha expressed in human MCF7 cells coexpressing TIF2 by luciferase reporter gene assay
[7] = tested on: Mus musculus; test: Inhibition of […]-induced hypothermia in mouse assessed as rectal temperature at 3 mg/kg ip after 15 mins; type: functional, organism-based; set-up: dose 3 mg/kg; procedure, shortened: as §2
[8] = tested on: Mus musculus; test: Effect on rectal temperature in mouse at 3 mg/kg, ip after 15 mins; type: functional, organism-based; set-up: dose 3 mg/kg; procedure, shortened: as §1
[9] = tested on: Mus musculus; test: Inhibition of […]-induced decrease in locomotor activity in ip dosed mouse after 15 mins; type: functional, organism-based

Compound	Activity [3]	Activity [4]	Activity [5]	Activity [7]	further results
CCCCCCCCCCCCCCCCNC(=O)c1cc(-c2ccc(Cl)cc2)n(-c2ccc(Cl)cc2)n1	inactive				Activity [1]: inactive; Activity [2]: inactive
Cc1c(C(=O)NN2CCCCC2)nn(-c2ccc(Cl)cc2Cl)c1-c1ccc(I)cc1					Activity [6]: inactive
CCCCCCCC/C=C\CCCCCCCCNC(=O)c1cc(-c2ccc(Cl)cc2)n(-c2ccccc2)n1	Active	Active	Active	inactive	Activity [8]: inactive
CCCCCCCC/C=C\CCCCCCCCNC(=O)c1cc(-c2ccc(Cl)cc2)n(-c2ccc(Cl)cc2Cl)n1	Active				
CCCCCCCCCCCCCCCCNC(=O)c1cc(-c2ccc(Cl)cc2)n(-c2ccccc2)n1	inactive			inactive	Activity [8]: inactive; Activity [9]: Active
CCCCCCCC/C=C\CCCCCCCCNC(=O)c1cc(-c2ccc(Cl)cc2)n(-c2ccc(Cl)cc2)n1	Active	inactive	inactive	Active	

Second part, led by results:

Activity [3]	Compound	Activity [4]	Activity [5]	Activity [7]	further results
inactive	CCCCCCCCCCCCCCCCNC(=O)c1nn(-c2ccc(Cl)cc2Cl)c(-c2ccc(Cl)cc2)c1C	inactive	inactive		
Active	CCCCCCCC/C=C\CCCCCCCCNC(=O)c1nn(-c2ccc(Cl)cc2Cl)c(-c2ccc(Cl)cc2)c1C				
inactive	CCCCCCCCCCCCCCCCNC(=O)c1cc(-c2ccc(Cl)cc2)n(-c2ccc(Cl)cc2Cl)n1				
